Experimental data from the M2OR odorant receptor database.
Where a chain is given by its changes, count along the chain named.

Assays:
Conditions in all cases: stereoisomer not certain
OR4S2 (Homo sapiens) = molecular target: T1, OR4S2 (Homo sapiens) (UniProt Q8NH73)
T1 sequence (whole entry): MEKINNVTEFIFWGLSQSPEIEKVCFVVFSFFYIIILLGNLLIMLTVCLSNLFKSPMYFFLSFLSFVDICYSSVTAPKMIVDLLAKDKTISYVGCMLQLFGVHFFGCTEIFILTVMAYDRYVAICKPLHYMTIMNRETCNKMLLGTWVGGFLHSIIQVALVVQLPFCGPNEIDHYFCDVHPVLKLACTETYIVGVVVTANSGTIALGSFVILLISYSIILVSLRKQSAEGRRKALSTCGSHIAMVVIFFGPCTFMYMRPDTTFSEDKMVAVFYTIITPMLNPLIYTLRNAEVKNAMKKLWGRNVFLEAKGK
Summary of the method: (§1)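 Each entry records the cell line, G-protein, co-transfected protein and tags used. Methods varied with the source, often transient luciferase assays in mammalian cell lines. A receptor–molecule pair is called responsive (active) if the original authors judged its signal statistically different from baseline and non-responsive (inactive) otherwise.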

OR4X1 (Homo sapiens) = molecular target: T2, OR4X1 (Homo sapiens) (UniProt Q8NH49)
T2 sequence (whole entry): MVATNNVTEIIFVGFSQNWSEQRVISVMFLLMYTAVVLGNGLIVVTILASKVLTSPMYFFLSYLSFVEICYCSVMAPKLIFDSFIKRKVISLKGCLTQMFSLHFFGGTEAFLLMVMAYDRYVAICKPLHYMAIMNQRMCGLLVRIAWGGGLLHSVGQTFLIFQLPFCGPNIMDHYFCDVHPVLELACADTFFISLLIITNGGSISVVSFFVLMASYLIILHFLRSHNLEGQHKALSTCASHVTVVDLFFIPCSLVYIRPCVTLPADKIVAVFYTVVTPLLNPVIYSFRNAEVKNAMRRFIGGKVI
Summary of the method: as §1

OR4X2 (Homo sapiens) = molecular target: T3, OR4X2 (Homo sapiens) (UniProt Q8NGF9)
T3 sequence (whole entry): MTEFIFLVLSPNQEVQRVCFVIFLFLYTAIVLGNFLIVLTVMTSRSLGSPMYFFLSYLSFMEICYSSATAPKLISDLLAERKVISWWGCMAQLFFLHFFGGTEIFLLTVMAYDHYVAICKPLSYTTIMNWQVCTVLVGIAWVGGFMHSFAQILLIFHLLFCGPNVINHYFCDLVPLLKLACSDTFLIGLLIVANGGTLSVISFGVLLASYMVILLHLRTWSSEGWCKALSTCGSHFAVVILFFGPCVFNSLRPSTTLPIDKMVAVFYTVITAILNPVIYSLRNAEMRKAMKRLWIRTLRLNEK
Summary of the method: as §1

OR51A2 (Homo sapiens) = molecular target: T4, OR51A2 (Homo sapiens) (UniProt Q8NGJ7)
T4 sequence (whole entry): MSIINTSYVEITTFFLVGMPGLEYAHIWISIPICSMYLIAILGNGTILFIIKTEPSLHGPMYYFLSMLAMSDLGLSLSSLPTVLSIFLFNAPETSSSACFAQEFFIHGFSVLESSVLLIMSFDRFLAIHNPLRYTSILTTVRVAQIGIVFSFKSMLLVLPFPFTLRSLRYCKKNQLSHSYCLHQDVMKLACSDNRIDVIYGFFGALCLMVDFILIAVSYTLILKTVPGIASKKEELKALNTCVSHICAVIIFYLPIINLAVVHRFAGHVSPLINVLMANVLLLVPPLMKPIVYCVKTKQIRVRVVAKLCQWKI
Summary of the method: as §1

OR51A4 (Homo sapiens) = molecular target: T5, OR51A4 (Homo sapiens) (UniProt Q8NGJ6)
T5 sequence (whole entry): T4 sequence (whole entry) with G59E, T94I, S97N, S167N, P227L, E235Q, G267R, M288T, K289N, W311R
Summary of the method: as §1

OR51A7 (Homo sapiens) = molecular target: T6, OR51A7 (Homo sapiens) (UniProt Q8NH64)
T6 sequence (whole entry): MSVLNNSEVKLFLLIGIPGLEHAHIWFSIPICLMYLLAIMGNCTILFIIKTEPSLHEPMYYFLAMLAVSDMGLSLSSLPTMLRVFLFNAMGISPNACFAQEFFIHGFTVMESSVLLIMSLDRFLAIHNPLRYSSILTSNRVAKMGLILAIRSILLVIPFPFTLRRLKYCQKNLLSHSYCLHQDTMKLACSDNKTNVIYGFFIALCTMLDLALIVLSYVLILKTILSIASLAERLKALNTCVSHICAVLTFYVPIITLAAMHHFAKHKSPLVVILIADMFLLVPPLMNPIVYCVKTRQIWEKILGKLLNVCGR
Summary of the method: as §1

OR51B2 (Homo sapiens) = molecular target: T7, OR51B2 (Homo sapiens) (UniProt Q9Y5P1)
T7 sequence (whole entry): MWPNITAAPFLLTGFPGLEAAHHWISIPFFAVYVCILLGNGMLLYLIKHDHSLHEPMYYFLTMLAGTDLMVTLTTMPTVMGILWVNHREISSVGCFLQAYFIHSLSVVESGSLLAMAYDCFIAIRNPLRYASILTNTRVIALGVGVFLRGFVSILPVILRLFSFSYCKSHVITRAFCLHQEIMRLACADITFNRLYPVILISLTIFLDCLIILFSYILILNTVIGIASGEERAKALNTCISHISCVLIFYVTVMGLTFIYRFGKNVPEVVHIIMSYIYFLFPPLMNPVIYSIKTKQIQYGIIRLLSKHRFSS
Summary of the method: as §1

OR51B4 (Homo sapiens) = molecular target: T8, OR51B4 (Homo sapiens) (UniProt Q9Y5P0)
T8 sequence (whole entry): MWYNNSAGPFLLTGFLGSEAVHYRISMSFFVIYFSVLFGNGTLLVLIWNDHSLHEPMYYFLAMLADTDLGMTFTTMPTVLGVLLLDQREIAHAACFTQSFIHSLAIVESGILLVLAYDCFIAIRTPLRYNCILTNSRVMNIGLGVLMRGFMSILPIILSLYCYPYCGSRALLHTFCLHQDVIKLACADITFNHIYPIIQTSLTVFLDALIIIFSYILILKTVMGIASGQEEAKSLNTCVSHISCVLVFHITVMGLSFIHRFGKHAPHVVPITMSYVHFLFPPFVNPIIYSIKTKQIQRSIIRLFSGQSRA
Summary of the method: as §1

OR51B5 (Homo sapiens) = molecular target: T9, OR51B5 (Homo sapiens) (UniProt Q9H339)
T9 sequence (whole entry): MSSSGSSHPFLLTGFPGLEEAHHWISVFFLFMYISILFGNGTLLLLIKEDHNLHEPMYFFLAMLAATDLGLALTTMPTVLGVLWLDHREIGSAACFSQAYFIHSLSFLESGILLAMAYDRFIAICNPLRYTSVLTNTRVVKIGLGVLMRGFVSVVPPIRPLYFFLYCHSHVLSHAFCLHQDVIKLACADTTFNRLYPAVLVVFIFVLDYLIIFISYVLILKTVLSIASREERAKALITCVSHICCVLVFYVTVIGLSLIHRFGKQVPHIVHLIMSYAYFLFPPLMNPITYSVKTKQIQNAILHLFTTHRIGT
Summary of the method: as §1

OR51B6 (Homo sapiens) = molecular target: T10, OR51B6 (Homo sapiens) (UniProt Q9H340)
T10 sequence (whole entry): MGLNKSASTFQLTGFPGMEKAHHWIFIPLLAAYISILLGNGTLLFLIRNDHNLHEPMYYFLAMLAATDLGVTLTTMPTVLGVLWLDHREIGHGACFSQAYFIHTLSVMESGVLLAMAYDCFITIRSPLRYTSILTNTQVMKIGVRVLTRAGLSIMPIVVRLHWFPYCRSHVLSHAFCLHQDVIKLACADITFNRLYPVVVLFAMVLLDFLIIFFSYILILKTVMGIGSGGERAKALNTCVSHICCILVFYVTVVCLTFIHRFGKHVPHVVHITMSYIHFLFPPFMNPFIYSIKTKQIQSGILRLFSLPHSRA
Summary of the method: as §1

OR51D1 (Homo sapiens) = molecular target: T11, OR51D1 (Homo sapiens) (UniProt Q8NGF3)
T11 sequence (whole entry): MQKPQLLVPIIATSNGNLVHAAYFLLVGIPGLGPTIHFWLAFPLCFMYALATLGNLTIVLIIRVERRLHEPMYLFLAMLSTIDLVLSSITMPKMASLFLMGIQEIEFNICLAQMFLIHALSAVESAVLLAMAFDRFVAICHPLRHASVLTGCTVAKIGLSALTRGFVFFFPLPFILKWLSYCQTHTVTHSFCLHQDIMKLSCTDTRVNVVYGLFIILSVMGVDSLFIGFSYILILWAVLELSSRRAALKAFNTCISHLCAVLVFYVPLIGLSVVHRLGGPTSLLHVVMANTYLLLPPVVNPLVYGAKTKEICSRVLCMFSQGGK
Summary of the method: as §1

OR51E1 (Homo sapiens) = molecular target: T12, OR51E1 (Homo sapiens) (UniProt Q8TCB6)
T12 sequence (whole entry): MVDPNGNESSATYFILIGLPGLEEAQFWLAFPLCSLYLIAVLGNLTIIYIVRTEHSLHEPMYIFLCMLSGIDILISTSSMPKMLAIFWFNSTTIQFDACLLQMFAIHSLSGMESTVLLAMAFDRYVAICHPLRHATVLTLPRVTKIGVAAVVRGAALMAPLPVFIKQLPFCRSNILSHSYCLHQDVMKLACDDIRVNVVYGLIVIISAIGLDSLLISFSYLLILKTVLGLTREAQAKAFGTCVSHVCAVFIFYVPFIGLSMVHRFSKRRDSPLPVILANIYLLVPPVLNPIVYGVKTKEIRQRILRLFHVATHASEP
Summary of the method: as §1

OR51E2 (Homo sapiens) = molecular target: T13, OR51E2 (Homo sapiens) (UniProt Q9H255)
T13 sequence (whole entry): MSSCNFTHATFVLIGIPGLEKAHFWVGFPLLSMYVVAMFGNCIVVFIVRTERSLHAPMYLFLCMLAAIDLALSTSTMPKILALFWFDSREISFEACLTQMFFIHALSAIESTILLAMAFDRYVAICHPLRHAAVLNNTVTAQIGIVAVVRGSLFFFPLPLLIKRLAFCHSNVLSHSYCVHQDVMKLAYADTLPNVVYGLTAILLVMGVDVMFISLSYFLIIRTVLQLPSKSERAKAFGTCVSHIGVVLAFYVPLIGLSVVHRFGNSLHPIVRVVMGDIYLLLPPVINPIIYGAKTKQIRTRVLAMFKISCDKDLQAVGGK
Summary of the method: as §1

OR51F1 (Homo sapiens) = molecular target: T14, OR51F1 (Homo sapiens) (UniProt A6NGY5)
T14 sequence (whole entry): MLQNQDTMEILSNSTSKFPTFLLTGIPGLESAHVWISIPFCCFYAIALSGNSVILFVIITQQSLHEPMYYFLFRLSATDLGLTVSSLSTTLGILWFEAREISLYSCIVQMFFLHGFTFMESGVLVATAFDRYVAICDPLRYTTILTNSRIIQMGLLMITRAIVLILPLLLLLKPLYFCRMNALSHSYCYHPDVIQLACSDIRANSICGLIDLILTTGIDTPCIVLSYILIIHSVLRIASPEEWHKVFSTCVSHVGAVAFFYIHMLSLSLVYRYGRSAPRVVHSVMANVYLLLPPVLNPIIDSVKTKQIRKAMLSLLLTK
Summary of the method: as §1

OR51F2 (Homo sapiens) = molecular target: T15, OR51F2 (Homo sapiens) (UniProt Q8NH61)
T15 sequence (whole entry): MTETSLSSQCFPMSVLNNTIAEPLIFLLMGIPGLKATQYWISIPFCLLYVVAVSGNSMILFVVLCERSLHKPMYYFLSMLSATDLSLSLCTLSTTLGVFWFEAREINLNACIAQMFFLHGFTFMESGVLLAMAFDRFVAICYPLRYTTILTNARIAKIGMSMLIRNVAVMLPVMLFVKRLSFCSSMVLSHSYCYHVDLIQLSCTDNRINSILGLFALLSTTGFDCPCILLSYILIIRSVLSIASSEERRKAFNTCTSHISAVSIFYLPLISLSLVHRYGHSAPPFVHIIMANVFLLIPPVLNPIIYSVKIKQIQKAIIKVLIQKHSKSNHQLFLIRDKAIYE
Summary of the method: as §1

OR51G1 (Homo sapiens) = molecular target: T16, OR51G1 (Homo sapiens) (UniProt Q8NGK1)
T16 sequence (whole entry): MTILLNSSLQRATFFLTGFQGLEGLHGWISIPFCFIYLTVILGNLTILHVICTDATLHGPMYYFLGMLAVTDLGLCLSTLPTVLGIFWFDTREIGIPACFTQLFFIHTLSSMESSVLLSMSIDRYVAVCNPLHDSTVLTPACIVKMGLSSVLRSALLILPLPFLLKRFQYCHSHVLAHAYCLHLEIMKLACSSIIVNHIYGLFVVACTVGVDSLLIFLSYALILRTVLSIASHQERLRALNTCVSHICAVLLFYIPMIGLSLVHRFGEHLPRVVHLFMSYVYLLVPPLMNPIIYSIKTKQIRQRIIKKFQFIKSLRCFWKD
Summary of the method: as §1

OR51G2 (Homo sapiens) = molecular target: T17, OR51G2 (Homo sapiens) (UniProt Q8NGK0)
T17 sequence (whole entry): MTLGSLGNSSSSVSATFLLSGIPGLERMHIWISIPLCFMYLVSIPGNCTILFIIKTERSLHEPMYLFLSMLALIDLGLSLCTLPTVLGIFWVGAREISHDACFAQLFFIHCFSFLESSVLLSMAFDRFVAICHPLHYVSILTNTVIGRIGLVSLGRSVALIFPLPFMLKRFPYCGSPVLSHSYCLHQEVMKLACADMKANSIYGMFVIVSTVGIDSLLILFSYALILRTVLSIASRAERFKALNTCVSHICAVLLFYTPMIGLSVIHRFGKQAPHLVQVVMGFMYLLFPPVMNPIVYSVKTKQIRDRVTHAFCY
Summary of the method: as §1

OR51I1 (Homo sapiens) = molecular target: T18, OR51I1 (Homo sapiens) (UniProt Q9H343)
T18 sequence (whole entry): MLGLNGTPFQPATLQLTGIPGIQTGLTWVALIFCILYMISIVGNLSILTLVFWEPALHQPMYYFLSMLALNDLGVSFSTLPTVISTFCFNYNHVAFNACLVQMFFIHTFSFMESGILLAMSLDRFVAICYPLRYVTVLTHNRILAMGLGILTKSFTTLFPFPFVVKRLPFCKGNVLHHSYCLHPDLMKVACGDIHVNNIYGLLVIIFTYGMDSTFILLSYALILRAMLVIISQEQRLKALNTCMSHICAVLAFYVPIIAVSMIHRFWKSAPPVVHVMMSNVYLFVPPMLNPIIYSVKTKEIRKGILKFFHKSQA
Summary of the method: as §1

Measured: odorant receptor agonist call

CCCCCC(S)C(C)CO (centres undefined)
inactive: OR4S2 (Homo sapiens) | OR4X1 (Homo sapiens) | OR4X2 (Homo sapiens) | OR51A2 (Homo sapiens) | OR51A4 (Homo sapiens) | OR51A7 (Homo sapiens) | OR51B2 (Homo sapiens) | OR51B4 (Homo sapiens) | OR51B5 (Homo sapiens) | OR51B6 (Homo sapiens) | OR51D1 (Homo sapiens) | OR51E1 (Homo sapiens) | OR51E2 (Homo sapiens) | OR51F1 (Homo sapiens) | OR51F2 (Homo sapiens) | OR51G1 (Homo sapiens) | OR51G2 (Homo sapiens) | OR51I1 (Homo sapiens)

CCCCCCCCCCCCCCCCCC(=O)OCC
inactive: OR51B5 (Homo sapiens)
